Screens from PubChem BioAssay.
An excerpt weighted towards active compounds, which were near 2.4% of everything screened.
SIAE inh: human SIAE inhibition, primary screen | Q9HAT2 | SIAE FP-Rh probe binding, fluorescence polarization | inhibition, % at 9.66 µM | 0.69% of 370,000 active | AID 1053197;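 active means inhibition above a cutoff: mean of compounds within the control limits plus 3 SD of those, cut at about 17% in these data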;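 further: 0% = plate median of compound wells and 100% = probe without SIAE protein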
Target sequence (Q9HAT2 whole entry, looked up): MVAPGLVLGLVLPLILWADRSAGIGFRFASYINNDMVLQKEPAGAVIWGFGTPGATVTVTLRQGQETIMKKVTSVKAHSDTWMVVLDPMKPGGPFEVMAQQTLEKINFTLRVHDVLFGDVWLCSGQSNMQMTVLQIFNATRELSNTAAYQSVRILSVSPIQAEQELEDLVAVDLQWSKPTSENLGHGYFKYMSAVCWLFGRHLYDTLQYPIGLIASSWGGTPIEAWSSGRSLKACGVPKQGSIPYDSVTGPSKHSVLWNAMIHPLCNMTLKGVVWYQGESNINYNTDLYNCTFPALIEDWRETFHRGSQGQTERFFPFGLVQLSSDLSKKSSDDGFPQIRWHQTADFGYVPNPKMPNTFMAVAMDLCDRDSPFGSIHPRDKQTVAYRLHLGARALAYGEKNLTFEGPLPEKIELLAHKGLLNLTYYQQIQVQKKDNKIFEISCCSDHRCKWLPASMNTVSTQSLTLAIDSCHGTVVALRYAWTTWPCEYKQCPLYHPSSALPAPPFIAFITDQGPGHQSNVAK
GASC-1 inh: blocks human GASC-1 demethylase activity. AID 2099. 0.069% of 330,000 active. inhibition, % at 2.35 µM. Q9H3R0. GST-JMJD2C(1-420) H3K9me3 demethylation, DELFIA europium;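 active means more than half of a compound's replicate wells show inhibition beyond 50%, single wells judged on their own value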;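 further: signal counts dimethyl H3K9 product captured on neutravidin plate; 0% = median of DMSO wells and 100% = 0.3 times that DMSO median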
PRMT1 FP inh: PRMT1 (human) inhibition, primary screen | recombinant PRMT1, activity-based probe fluorescence polarization | inhibition, % at 2.79 µM | 1.3% of 370,000 active | AID 652257;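 active means inhibition above about 21% made by adding two undisclosed values, limit read from the data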
ABHD4 inh: ABHD4 (mouse) inhibition, primary FP screen; Q8VD66; purified mABHD4, FP-Rh probe fluorescence polarization; inhibition, % at 8.92 µM; 0.54% of 370,000 active;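 active means inhibition exceeding the mean over every tested compound plus 3 SD, cut at about 30% in these data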;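 further: 0% = plate median of compound wells and 100% = S159A mutant with DMSO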
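Assay system: Wild-type mouse ABHD4 protein | Medium: HEPES pH 7.0 buffer, 150 mM NaCl, 0.01% Pluronic F-127 | Incubation: Enzyme–compound pre-incubation 45 min, then probe 60 min, both 25 °C | Technique: Fluorescence polarization with parallel and perpendicular emission, 525/598 nm | Evaluation: % inhibition of FP-Rh probe binding versus controls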
HTRA1 inhibitor: HTRA1 (human) protease inhibition; recombinant HTRA1, FP-rhodamine activity-based probe, fluorescence polarization; inhibition, % at 5.96 µM; 0.5% of 340,000 active; AID 504803; in the data active means inhibition above about 36%;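 further: 0% = enzyme with DMSO and 100% = wells lacking enzyme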
PRMT1 inh conf: PRMT1 (human) inhibition, FP confirmation | shares compounds with PRMT1 FP inh | recombinant His-PRMT1, activity-based probe fluorescence polarization | inhibition, % at 2.79 µM | 42% of 3,300 active | AID 687036;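 active means mean inhibition across replicates above the hit cutoff derived for the earlier primary screen, cut at about 22% in these data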
Numbers without * were called inactive; i = inactive; nt = no result shown.

SMILES | SIAE inh | GASC-1 inh | PRMT1 FP inh | ABHD4 inh | HTRA1 inhibitor | PRMT1 inh conf
c1ccc(CN2CCC3(CC2)Nc2ccccc2S3)cc1 | 9 | -1 | 54* | 4 | 3 | -3
Cc1ccc(SC(CC(=O)c2ccc(F)cc2)C(=O)O)cc1 (stereo not drawn) | 8 | nt | 82* | -3 | 2 | 79*
COc1ccc(/C=C/C(Cc2cccc(C(C)=O)c2)c2ccc(C)cc2)cc1 (stereo not drawn) | 1 | nt | 6 | -3 | nt | nt
O=C1Nc2ccccc2S/C1=C/NCc1ccccc1Cl | 13 | 1 | 20 | 1 | 2 | nt
O=C(NNC1CC(=O)N(c2ccc3c(c2)OCCO3)C1=O)c1ccc(Cl)cc1 (stereo not drawn) | 1 | 9 | 56* | 5 | 4 | -5
O=C1OC(c2ccccc2)Sc2ccccc21 (stereo not drawn) | -1 | nt | 19 | 2 | -3 | nt
CC1(C)Cc2c(c(N3CCOCC3)nc3sc(C(=O)Nc4ccc(Cl)cc4)c(N)c23)CO1 | -4 | 21 | 53* | -14 | -4 | 1
COC(=O)C1=C(C)NC(C)=C(C(=O)OCC(C)C)C1c1ccccc1[N+](=O)[O-] (stereo not drawn) | 6 | -2 | 25* | 18 | 6 | 18
N#CC1=C(N)C2=CCCC[C@H]2[C@H](c2ccc(Br)cc2)C1(C#N)C#N | nt | 17 | nt | nt | -5 | nt
CCCCNC(=O)C[C@H]1C[C@@]2(C(=O)OC)C(=C[C@H](C3CCCC3)O[C@@H]2C)N(Cc2ccco2)C1=O | -1 | nt | -4 | -5 | nt | nt
CCCSc1nnc(NC(=O)c2sc3nc(-c4cccs4)ccc3c2N)s1 | -11 | -9 | 28* | -16 | -17 | 5
COC(=O)C1=C2SC(C)C(=O)N2C(N)=C(C#N)C1c1ccc(OC)c(OC)c1 (stereo not drawn) | 2 | 6 | 10 | -5 | -1 | nt
Cc1ccc(C(=O)O)cc1NC(=S)NC(=O)C(c1ccccc1)c1ccccc1 | -8 | 18 | -3 | -14 | -30 | nt
CCOC(=S)SCC(=O)Nc1ncc(C)s1 | 1 | 0 | 59* | 9 | 3 | 46*
Clc1nssc1=Nc1nncs1 | 2 | -7 | 97* | 0 | 7 | 92*
O=C(c1cccc(S(=O)(=O)N2CCCC2)c1)N1CCN(c2ccccc2)CC1 | 9 | i | -3 | -1 | 4 | nt
C/C(C=NNC(=O)CSc1nc2ccccc2n1C)=C\c1ccccc1 | 0 | nt | -3 | -1 | nt | nt
CCCOc1ccc(N2C(=O)CC(NCCNc3ccc(S(=O)(=O)CC)cc3)C2=O)cc1 (stereo not drawn) | -9 | -38 | 7 | 1 | -5 | nt
CCN(CC)c1ccc(N=C2C=CC(=O)C=C2NC(C)=O)cc1 | -25 | nt | 54* | -8 | nt | 3
CN(CCO)c1cc(Sc2nc3ccccc3s2)c2nonc2c1[N+](=O)[O-] | 7 | 10 | 90* | 22 | 7 | 89*
O=C(CSc1ccc(-c2cccs2)nn1)c1cccs1 | -3 | -18 | 28* | 0 | -4 | 5
C#CCCCN([C@@H](CC(C)C)C(=O)OC)S(=O)(=O)c1ccc(F)cc1Br | -1 | nt | -7 | -8 | nt | nt
C/C(CC(=O)N1CCN(C=O)CC1)=N\NC(=O)c1ccc([N+](=O)[O-])cc1 | 10 | -2 | 4 | 5 | 5 | nt
Cn1c(CS/C(N)=N/N=C/c2ccccc2)c(Br)c(=O)n1-c1ccccc1 | 7 | 8 | 42* | 8 | 3 | 56*
O=C(C1CCN(C2CC(=O)N(c3ccc(F)cc3)C2=O)CC1)N1CCOCC1 (stereo not drawn) | -9 | -9 | 46* | 0 | 4 | 3
CCN(C(=O)CSc1nnc(-c2ccc(OC)cc2)n1N)c1c(N)n(Cc2ccccc2)c(=O)[nH]c1=O | 6 | nt | 36* | 8 | 8 | 28*
CC(C)(C)C(=O)Nc1ccc(Sc2ccc([N+](=O)[O-])cc2)cc1 | 8 | 44 | -1 | -44 | -26 | nt
NC(=O)c1csc(-c2ccncc2)n1 | -2 | 2 | 1 | -3 | 3 | nt
CN(C(=O)NC1CCCCC1)[C@H]1C[C@H]2c3[nH]c4ccccc4c3CCN2C(=O)[C@H]1CO | -2 | nt | 33* | 7 | 4 | 1
CC(=O)NC1C(=O)N=C(SCC(=O)NCc2ccccc2)NC1=O (stereo not drawn) | -7 | 10 | 40* | 3 | 0 | 8
